Assay results reported in ChEMBL document CHEMBL4330148, “Discovery and Characterization of Cyclic and Acyclic Trypsin Inhibitors from Momordica dioica” (J Nat Prod, 2019).
Active and inactive are the calls of the source. The calls are words filed in the database; no cut-off is given here. Bridge positions count the residues as written; N and C are the ends. Peptide text beside a SMILES is read from it.

Legend:
PC-3 = assay: Cytotoxicity against human PC3 cells after 24 hrs by MTT assay; type: cell-based; details: pc-3, 24 h
In short: (§1)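 HT-29, MCF7 and PC-3 cells were grown in DMEM with 10% FBS and 1% penicillin–streptomycin at 37 °C under 5% CO2. They were seeded at 2000 cells/well and grown 24 h. Peptides were added in triplicate at final concentrations of 0.05–100 μM for 24 h. 1% Triton X-100 and medium alone served as controls. MTT (5 mg/mL in PBS) was added for 4 h, formazan was dissolved in DMSO, and absorbance was read at 570 nm.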

HT-29 = assay: Cytotoxicity against human HT-29 cells after 24 hrs by MTT assay; type: cell-based; details: ht-29, 24 h; in short: as §1
Bos taurus = organism: Bos taurus; assay: Inhibition of bovine pancreatic trypsin at 0.1 to 100 uM preincubated for 30 mins followed by L-BAPNA substrate addition and measured after 10 mins
In short: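 Bovine pancreatic trypsin was dissolved in 1 mM HCl and diluted to 0.45 mg/mL in 50 mM Tris, 20 mM CaCl2, pH 8.2. Peptides (1 mM stock, eight-point 2-fold dilutions) were preincubated with trypsin for 30 min at 37 °C. L-BAPNA (0.435 mg/mL, 1% DMSO) was added for 10 min at room temperature, the reaction was stopped with 30% HOAc, and A410 was read. MCoTI-II was the reference inhibitor. Triplicate.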

[1] = Cytotoxicity against Spodoptera frugiperda Sf9 cells after 3 hrs by MTT assay; details: sf9, 3 h
[2] = Stability in 100% human serum at 30 uM after 24 hrs by RP-HPLC analysis; type: ADME, cell-free
MCF7 = assay: Cytotoxicity against human MCF7 cells after 24 hrs by MTT assay; type: cell-based; details: mcf7, 24 h; in short: as §1
[3] = Drug metabolism in 100% human serum at 30 uM up to 4 hrs by RP-HPLC analysis; type: ADME, cell-free

Row | Molecule | Activity (PC-3) | Activity (HT-29) | inhibition (Bos taurus) | Activity [1] | Stability [2] | Activity (MCF7) | Drug metabolism [3]
1 | CC[C@H](C)[C@@H]1NC(=O)[C@@H]2CSSC[C@@H]3NC(=O)[C@H](C)NC(=O)CNC(=O)CNC(=O)[C@H](CC(=O)O)NC(=O)[C@H](CO)NC(=O)CNC(=O)[C@H](CO)NC(=O)CNC(=O)[C@@H]4CSSC[C@H](NC(=O)[C@H](CC(=O)O)NC(=O)[C@H](CO)NC(=O)[C@H](CC(=O)O)NC(=O)[C@H](CCCNC(=N)N)NC(=O)[C@H](CCCNC(=N)N)NC(=O)[C@H](CSSC[C@H](NC1=O)C(=O)N[C@@H](CCCNC(=N)N)C(=O)NCC(=O)N[C@@H](CC(N)=O)C(=O)NCC(=O)N[C@@H](Cc1ccc(O)cc1)C(=O)N4)NC(=O)[C@H](CCCNC(=N)N)NC(=O)[C@H](CCC(N)=O)NC(=O)[C@H](CC(C)C)NC(=O)[C@H]([C@@H](C)CC)NC(=O)[C@H](CCCCN)NC(=O)[C@@H]1CCCN1C3=O)C(=O)N1CCC[C@H]1C(=O)NCC(=O)N[C@@H](C)C(=O)N2 (cyclo(ACICRGNGYCGSGSDGGACPKILQRCRRDSDCPG); disulfide 2-19, 4-26, 10-32) | Non-Toxic | Non-Toxic | Active | Non-Toxic | Stable | Non-Toxic | –
2 | CC[C@H](C)[C@@H]1NC(=O)[C@H](CCCCN)NC(=O)[C@@H]2CCCN2C(=O)[C@@H]2CSSC[C@@H]3NC(=O)[C@H](C)NC(=O)CNC(=O)[C@@H]4CCCN4C(=O)[C@@H]4CSSC[C@H](NC(=O)[C@H](Cc5ccc(O)cc5)NC(=O)CNC(=O)[C@H](CC(N)=O)NC(=O)CNC(=O)[C@H](CCC(N)=O)NC(=O)[C@H](CSSC[C@H](NC(=O)[C@H](CCCCN)NC(=O)[C@H](CCC(N)=O)NC(=O)[C@H](CC(C)C)NC1=O)C(=O)N[C@@H](CCCNC(=N)N)C(=O)N[C@@H](CCCNC(=N)N)C(=O)N[C@@H](CC(=O)O)C(=O)N[C@@H](CO)C(=O)N[C@@H](CC(=O)O)C(=O)N4)NC(=O)[C@H](C(C)C)NC3=O)C(=O)NCC(=O)N[C@@H](CO)C(=O)NCC(=O)N[C@@H](CO)C(=O)N[C@@H](CC(=O)O)C(=O)NCC(=O)NCC(=O)N[C@@H](C)C(=O)N2 | Non-Toxic | Non-Toxic | – | Non-Toxic | Stable | Non-Toxic | –
3 | CC[C@H](C)[C@@H]1NC(=O)[C@@H]2CSSC[C@H](NC(=O)[C@@H](NC(=O)[C@@H](CCCNC(=N)N)NC(=O)C3CCC(=O)N3)C(C)C)C(=O)N3CCC[C@H]3C(=O)N[C@@H](CCCNC(=N)N)C(=O)N[C@@H]([C@@H](C)CC)C(=O)N[C@@H](CC(C)C)C(=O)N[C@@H](CCCCN)C(=O)N[C@@H](CCCCN)C(=O)N[C@H]3CSSC[C@H](NC1=O)C(=O)N[C@@H](CCC(N)=O)C(=O)NCC(=O)N[C@@H](CC(N)=O)C(=O)NCC(=O)N[C@@H](Cc1ccc(O)cc1)C(=O)N[C@H](C(=O)NCC(N)=O)CSSC[C@H](NC(=O)[C@H](CC(=O)O)NC(=O)[C@H](CO)NC(=O)[C@H](CC(=O)O)NC(=O)[C@H](CCCNC(=N)N)NC(=O)[C@H](CCCNC(=N)N)NC3=O)C(=O)N1CCC[C@H]1C(=O)NCC(=O)N[C@@H](CCC(=O)O)C(=O)N2 (some centres not stated) | – | – | Active | – | – | – | –
4 | CC[C@H](C)[C@@H]1NC(=O)[C@H](CCCCN)NC(=O)[C@@H]2CCCN2C(=O)[C@@H]2CSSC[C@@H]3NC(=O)[C@H](C)NC(=O)CNC(=O)[C@@H]4CCCN4C(=O)[C@@H]4CSSC[C@H](NC(=O)[C@H](Cc5ccc(O)cc5)NC(=O)CNC(=O)[C@H](CC(N)=O)NC(=O)CNC(=O)[C@H](CCC(N)=O)NC(=O)[C@H](CSSC[C@H](NC(=O)[C@H](CCCCN)NC(=O)[C@H](CCC(N)=O)NC(=O)[C@H](CC(C)C)NC1=O)C(=O)N[C@@H](CCCNC(=N)N)C(=O)N[C@@H](CCCNC(=N)N)C(=O)N[C@@H](CC(=O)O)C(=O)N[C@@H](CO)C(=O)N[C@@H](CC(=O)O)C(=O)N4)NC(=O)[C@H](C(C)C)NC3=O)C(=O)NCC(=O)N[C@@H](CO)C(=O)NCC(=O)N[C@@H](CO)C(=O)N[C@H](CC(=O)O)C(=O)NCC(=O)NCC(=O)N[C@@H](C)C(=O)N2 | – | – | Active | – | – | – | –
5 | H-WQELYQLKY-OH | – | – | – | – | – | – | Metabolite_Detected
6 | CC[C@H](C)[C@@H]1NC(=O)[C@@H]2CSSC[C@H](NC(=O)[C@@H](NC(=O)[C@H](CCCNC(=N)N)NC(=O)[C@@H]3CCC(=O)N3)C(C)C)C(=O)N3CCC[C@H]3C(=O)N[C@@H](CCCNC(=N)N)C(=O)N[C@@H]([C@@H](C)CC)C(=O)N[C@@H](CC(C)C)C(=O)N[C@@H](CCCCN)C(=O)N[C@@H](CCCCN)C(=O)N[C@H]3CSSC[C@H](NC1=O)C(=O)N[C@@H](CCC(N)=O)C(=O)NCC(=O)N[C@@H](CC(N)=O)C(=O)NCC(=O)N[C@@H](Cc1ccc(O)cc1)C(=O)N[C@H](C(=O)NCC(N)=O)CSSC[C@H](NC(=O)[C@H](CC(=O)O)NC(=O)[C@H](CO)NC(=O)[C@H](CC(=O)O)NC(=O)[C@H](CCCNC(=N)N)NC(=O)[C@H](CCCNC(=N)N)NC3=O)C(=O)N1CCC[C@H]1C(=O)NCC(=O)N[C@@H](CCC(=O)O)C(=O)N2 | Non-Toxic | Non-Toxic | – | Non-Toxic | Stable | Non-Toxic | –
7 | CC[C@H](C)[C@@H]1NC(=O)[C@H](CCCNC(=N)N)NC(=O)[C@@H]2CCCN2C(=O)[C@@H]2CSSC[C@@H]3NC(=O)[C@H](C)NC(=O)[C@H](CO)NC(=O)[C@@H]4CCCN4C(=O)[C@@H]4CSSC[C@H](NC(=O)[C@H](Cc5ccc(O)cc5)NC(=O)CNC(=O)[C@H](CC(N)=O)NC(=O)CNC(=O)[C@H](CCC(N)=O)NC(=O)[C@H](CSSC[C@H](NC(=O)[C@H](CCCCN)NC(=O)[C@H](CCC(N)=O)NC(=O)[C@H](CC(C)C)NC1=O)C(=O)N[C@@H](CCCNC(=N)N)C(=O)N[C@@H](CCCNC(=N)N)C(=O)N[C@@H](CC(N)=O)C(=O)N[C@@H](CO)C(=O)N[C@@H](CC(=O)O)C(=O)N4)NC(=O)[C@H](C(C)C)NC3=O)C(=O)NCC(=O)N[C@@H](CO)C(=O)NCC(=O)N[C@@H](CO)C(=O)N[C@H](CC(=O)O)C(=O)NCC(=O)NCC(=O)N[C@@H](C)C(=O)N2 | – | – | Active | – | – | – | –
8 | CC[C@H](C)[C@@H]1NC(=O)[C@H](CCCNC(=N)N)NC(=O)[C@@H]2CCCN2C(=O)[C@@H]2CSSC[C@@H]3NC(=O)[C@H](C)NC(=O)CNC(=O)[C@@H]4CCCN4C(=O)[C@@H]4CSSC[C@H](NC(=O)[C@H](Cc5ccc(O)cc5)NC(=O)CNC(=O)[C@H](CC(N)=O)NC(=O)CNC(=O)[C@H](CCCNC(=N)N)NC(=O)[C@H](CSSC[C@H](NC(=O)[C@H](CCCCN)NC(=O)[C@H](CCCCN)NC(=O)[C@H](CC(C)C)NC1=O)C(=O)N[C@@H](CCCNC(=N)N)C(=O)N[C@@H](CCCNC(=N)N)C(=O)N[C@@H](CC(=O)O)C(=O)N[C@@H](CO)C(=O)N[C@@H](CC(=O)O)C(=O)N4)NC(=O)[C@H](C(C)C)NC3=O)C(=O)NCC(=O)N[C@@H](CO)C(=O)NCC(=O)N[C@@H](CO)C(=O)N[C@@H](CC(=O)O)C(=O)NCC(=O)NCC(=O)N[C@@H](C)C(=O)N2 | Non-Toxic | Non-Toxic | Active | Non-Toxic | Stable | Non-Toxic | –
9 | CC[C@H](C)[C@@H]1NC(=O)[C@H](CCCNC(=N)N)NC(=O)[C@@H]2CCCN2C(=O)[C@@H]2CSSC[C@@H]3NC(=O)[C@H](C)NC(=O)[C@H](CO)NC(=O)[C@@H]4CCCN4C(=O)[C@@H]4CSSC[C@H](NC(=O)[C@H](Cc5ccc(O)cc5)NC(=O)CNC(=O)[C@H](CC(N)=O)NC(=O)CNC(=O)[C@H](CCC(N)=O)NC(=O)[C@H](CSSC[C@H](NC(=O)[C@H](CCCCN)NC(=O)[C@H](CCC(N)=O)NC(=O)[C@H](CC(C)C)NC1=O)C(=O)N[C@@H](CCCNC(=N)N)C(=O)N[C@@H](CCCNC(=N)N)C(=O)N[C@@H](CC(N)=O)C(=O)N[C@@H](CO)C(=O)N[C@@H](CC(=O)O)C(=O)N4)NC(=O)[C@H](C(C)C)NC3=O)C(=O)NCC(=O)N[C@@H](CO)C(=O)NCC(=O)N[C@@H](CO)C(=O)N[C@@H](CC(=O)O)C(=O)NCC(=O)NCC(=O)N[C@@H](C)C(=O)N2 | Non-Toxic | Non-Toxic | – | Non-Toxic | Stable | Non-Toxic | –
10 | CC[C@H](C)[C@@H]1NC(=O)[C@@H]2CSSC[C@@H]3NC(=O)[C@H](C)NC(=O)CNC(=O)CNC(=O)[C@H](CC(=O)O)NC(=O)[C@H](CO)NC(=O)CNC(=O)[C@H](CO)NC(=O)CNC(=O)[C@@H]4CSSC[C@H](NC(=O)[C@H](CC(=O)O)NC(=O)[C@H](CO)NC(=O)[C@H](CC(=O)O)NC(=O)[C@H](CCCNC(=N)N)NC(=O)[C@H](CCCNC(=N)N)NC(=O)[C@H](CSSC[C@H](NC1=O)C(=O)N[C@@H](CCC(N)=O)C(=O)NCC(=O)N[C@@H](CC(N)=O)C(=O)NCC(=O)N[C@@H](Cc1ccc(O)cc1)C(=O)N4)NC(=O)[C@H](CCCCN)NC(=O)[C@H](CCCCN)NC(=O)[C@H](CC(C)C)NC(=O)[C@H]([C@@H](C)CC)NC(=O)[C@H](CCCNC(=N)N)NC(=O)[C@@H]1CCCN1C3=O)C(=O)N1CCC[C@H]1C(=O)N[C@@H](CO)C(=O)N[C@@H](C)C(=O)N2 | Non-Toxic | Non-Toxic | Active | Non-Toxic | Stable | Non-Toxic | –
